Neddylation inh – cullin neddylation inhibition; 360,000 tested, 0.58% active; TR-FRET cullin neddylation, biochemical; AID 651699; calls only at 25 µM; in the data active = inhibition above about 36%
VIM-2 inhibitor – inhibitors of Pseudomonas aeruginosa VIM-2 metallo-beta-lactamase | 290,000 tested, 0.89% active | AID 1527 | inhibition, % at 5.6 µM | purified VIM-2, nitrocefin hydrolysis, epi-absorbance fluorescence;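 active = inhibition above the mean of all tested compounds plus 3 SD, cutoff set per screening run, cut at about 7.5% in these data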;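 note: red hydrolysis product quenches plate fluorescence so inhibitors raise well fluorescence; 0% = enzyme with DMSO and 100% = DMSO without enzyme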
proCasp3 act – activates human procaspase-3; recombinant procaspase-3 D3A, Ac-DEVD-pNA absorbance 405 nm; 330,000 tested, 0.11% active; activation, % at 8.5 µM; P42574;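 active = activation above the mean of all tested compounds plus 3 SD, cut at about 21% in these data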;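 note: 0% = DMSO alone and 100% = DMSO wells spiked with extra 5 µM PC-3 D3A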
Target sequence (P42574 whole entry D9A/D28A/D175A): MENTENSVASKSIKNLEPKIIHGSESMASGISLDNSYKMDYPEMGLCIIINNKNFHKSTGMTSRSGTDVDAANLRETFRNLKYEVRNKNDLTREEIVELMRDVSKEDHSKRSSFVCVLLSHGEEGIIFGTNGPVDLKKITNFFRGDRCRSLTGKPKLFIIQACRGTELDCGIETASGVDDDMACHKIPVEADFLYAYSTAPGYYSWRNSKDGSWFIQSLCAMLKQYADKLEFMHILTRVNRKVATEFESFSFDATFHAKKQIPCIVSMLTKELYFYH
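Assay system – Procaspase-3 D3A mutant · Benchmarks – DMSO low control, extra-enzyme high control · Technique – 405 nm absorbance of p-nitroaniline, reads at 0 and 120 min · Doses – 8.5 µM nominal · Measure – % activation between DMSO and enzyme-spiked controls · Also added – Ac-DEVD-pNA chromogenic peptide substrate · Schedule – 1 h compound preincubation, 2 h substrate hydrolysis at 25 °C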
proCasp7 act – activates human procaspase-7, counter-screen for procaspase-3 activators; 330,000 tested, 0.093% active; activation, % at 8.5 µM; recombinant procaspase-7, Ac-DEVD-pNA absorbance 405 nm; D23A/D198A/D206A triple mutant, cannot self-cleave; scale: DMSO 0, 5 µM enzyme 100;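 active = percent activation above the screen-wide mean plus 3 SD, cut at about 25% in these data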
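Test system: Procaspase-7 triple mutant (PC-7 D3A). Also added: Ac-DEVD-pNA substrate, 400 µM as added. Schedule: 1 h enzyme–compound preincubation and 2 h substrate reaction, both 25 °C. Signal: p-Nitroaniline absorbance at 405 nm, read at 0 and 120 min. Control set: low DMSO alone, high DMSO plus 5 µM PC-7.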
PolyA inhibitor – blocks polyadenylation in yeast reporter cells; S. cerevisiae SKY197-pL101 polyadenylation reporter, beta-gal luminescence; efflux-impaired pdr1/pdr3 knockout yeast; score 100 = 6 SD above DMSO; activity score, % at 12 µM; 300,000 tested, 0.02% active;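 active = lowest replicate activity score at least 50, where 100 means six control SD above control mean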;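 note: yeast exposed to compound for 9 h at 30 °C; higher score means more reporter readthrough which indicates perturbed polyadenylation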
IMP-1 inhibitor – blocks Pseudomonas aeruginosa IMP-1 metallo-beta-lactamase | purified IMP-1, nitrocefin hydrolysis, epi-absorbance fluorescence | inhibition, % at 5.6 µM | 290,000 tested, 0.45% active;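 active = inhibition above the mean plus 3 SD of all compounds in the same screening run, cut at about 4.5% in these data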;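 note: 0% = IMP-1 with DMSO and 100% = DMSO wells lacking enzyme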
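Test system: recombinant IMP-1 enzyme, purified / Medium: HEPES buffer pH 7.1 with ZnSO4 and Brij 35 / Doses: single dose, 5.6 µM / Times: 25 °C, 15 min preincubation, 25 min reaction / Detection: Epi-absorbance via hydrolysed-nitrocefin quenching of white-plate fluorescence, 480/530 nm, EDTA stop / Evaluation: percent inhibition from optical density relative to buffer-blank wells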
Active calls of the source: *; i = inactive; / = not tested or not shown; + = active, no number; ! = not confirmed by another sample. Most compounds without a hit are left out; they make up all but 1.7% or so of the library.

SMILES	Neddylation inh	VIM-2 inhibitor	proCasp3 act	proCasp7 act	PolyA inhibitor	IMP-1 inhibitor
COC(=O)C1=CN(Cc2cccs2)C=C(C(=O)OC)C1c1ccc(OC)cc1OC	/	-3	2	8	-4	-3
Cc1ccccc1-c1cc(=O)c2ccccc2o1	i	/	6	3	/	/
COc1ccc(O)c(-c2[nH]ncc2C(=O)c2cccc(C)c2)c1	i	-1	7	3	9	5.1*
CC(C)c1nnc(NC(=O)CCC(=O)NC2CCCCCCC2)s1	i	0	5	5	-6	-2
CCCN(CCC)CCCNC(=O)c1cc2c(=O)[nH]c3ccccc3c2n1C	i	8.9*	-1	5	/	-1
Cc1ccc(S(=O)(=O)N2CCC(C(=O)OCCOc3cccc(C)c3)CC2)cc1	i	/	6	6	/	/
Cc1ccc(Cl)cc1NC(=O)CCN1C(=O)C2C3CCC(C3)C2C1=O (stereo unspecified)	i	-3	-11	-5	-8	-4
COCCCn1c(C(=O)N2CCOCC2)cc2c(=O)n3ccccc3nc21	/	0	-2	-2	-22	42*
O=C(c1cc2nc(-c3ccccc3)cc(C(F)(F)F)n2n1)N1CCN2CCCC2C1 (stereo unspecified)	i	9.1*	2	4	4	-5
CSc1nc(SCCN(C)C)c2c3c(sc2n1)COC(C)(C)C3	i	8.9*	5	4	-2	-2
Cc1ccc(CNC(=O)c2cc3c(=O)n(C)c4ccccc4c3n2C)cc1	i	0	-2	1	27	-3
Cc1ccc(-n2c(-c3cn(C)nc3C)n[nH]c2=S)cc1	/	8.9*	0	-11	-1	-5
CCSc1nnc(NC(=O)COc2ccc(Cl)cc2)s1	i	-3	11	2	11	-3
Cc1ccc(NC(=S)Nc2cccc3cnccc23)cc1C	i	0	-7	-24	-18	0
Cc1ccc(S(=O)(=O)N/N=C/c2ccccc2F)cc1[N+](=O)[O-]	i	-1	5	7	-8	5.9*
CCOC(=O)C1=CCN(S(=O)(=O)c2ccc(F)cc2)C1c1ccccc1 (stereo unspecified)	i	/	/	/	/	/
Cc1ccc(-n2[nH]c(C)c(C=Nc3ccc4[nH]c(=O)[nH]c4c3)c2=O)cc1	i	2	-5	10	0	0
Cc1nc2ncnn2c(C)c1CCC(=O)NCCC1=CCCCC1	i	-2	6	17	12	-2
CC1CCCN(C2=C(NS(=O)(=O)c3ccc(Br)cc3)C(=O)c3ccccc3C2=O)C1 (stereo unspecified)	i	11*	0	0	-12	1
Cc1cc(Nc2ccc3c(c2)OCCO3)n2nc(C)nc2n1	i	14*	3	8	-11	-3
CCCS(=O)(=O)N1CCCC(C(=O)NCC2CCCO2)C1 (stereo unspecified)	i	-4	1	6	-4	4.9*
COc1ccc(CNc2ncnc3sccc23)cc1	i	0	0	2	114*	-2
Cc1c2cc(O)c(=O)cc-2oc2cc(O)c(O)cc12	i	-1	-20	-38	-1	6.5*!
Cc1ccc(C2=NN(S(C)(=O)=O)C(c3ccc4nccnc4c3)C2)cc1 (stereo unspecified)	i	-5	8	4	5	-3
Cc1ccc(/C=C(\CCC(=O)O)c2nc3ccccc3s2)cc1[N+](=O)[O-]	i	8.8*	0	-13	6	-1
CNc1ccc(/C=C(\CCC(=O)O)c2nc3ccccc3s2)cc1[N+](=O)[O-]	i	11*	-5	-3	-4	-4
Cc1ccc(-c2nnc3c4ccccc4c(C)nn23)cc1NC(=O)c1ccco1	/	1	/	/	/	-6
Cc1ccc(N=Cc2sc(O)c3ccccc23)c(C)c1	i	4	-16	-16	7	28*
Brc1ccc(-c2csc(N3CCC(c4ccccc4)C3)n2)cc1 (stereo unspecified)	i	-2	34*	11	3	-4
O=C(COc1ccc(S(=O)(=O)N2CCOCC2)cc1Cl)NCc1ccco1	i	-3	6	-2	6	5.4*
